Test results from ChEMBL document CHEMBL1153602, “Photochemical electrocyclisation of 3-vinylindoles to pyrido[2,3-a]-, pyrido[4,3-a]- and thieno[2,3-a]-carbazoles: design, synthesis, DNA binding and antitumor cell cytotoxicity” (2009).
Calls of active or inactive are those of the source. No cut-off for these calls is given here.

Legend:
Nucleic Acid [1] = experiment: Binding affinity to poly(dA).poly(dT) duplex DNA assessed as change in thermal melting temperature at compound to DNA ratio of 0.5 by UV-vis spectroscopy; assay type: nucleic-acid assay
Calf thymus DNA [2] = experiment: Binding affinity to calf thymus DNA assessed as change in melting temperature at a compound to DNA molar ratio of 1 by UV-vis spectroscopy; assay type: nucleic-acid assay; conditions: Bos taurus
Summary of the method: (§1)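 UV absorbance of DNA at 260 nm recorded every minute from 20 to 100 °C, ramping 1 °C/min in a thermostated quartz cell. Tm is taken as the midpoint of the hyperchromic transition. ΔTm = Tm(DNA+drug) − Tm(DNA alone). Calf-thymus DNA or poly(dAdT)2 was used at DNA/drug ratios from 0.1 to 1.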

Calf thymus DNA [3] = experiment: Binding affinity to calf thymus DNA assessed as quenching constant by fluorescence spectroscopy; assay type: nucleic-acid assay; conditions: Bos taurus
Summary of the method: (§2)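 Drug at a fixed 20 µM in 1 ml BPE buffer in a 10 mm quartz cuvette, titrated with CT-DNA at 10–200 µM base pairs. Excitation was set at each compound's own wavelength (276–319 nm). Constants came from Stern–Volmer plots of F0/F against CT-DNA concentration, with the slope taken as Ksv.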

Calf thymus DNA [4] = experiment: Binding affinity to calf thymus DNA assessed as positive dichroic signal at phosphate/drug ratio by circular dichroism spectra; assay type: nucleic-acid assay; conditions: Bos taurus
Summary of the method: (§3)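 Circular dichroism of drug at […] in 1 ml of 1 mM sodium cacodylate, pH 7.0, with or without CT-DNA at 10–200 µM. Phosphate/compound ratio ran from 0.4 to 8. The induced CD signal in the ligand absorption region was recorded.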

Calf thymus DNA [5] = experiment: Binding affinity to calf thymus DNA assessed as negative dichroic signal at phosphate/drug ratio by circular dichroism spectra; assay type: nucleic-acid assay; conditions: Bos taurus; summary of the method: as §3
Nucleic Acid [6] = experiment: Binding affinity to poly(dA).poly(dT) duplex DNA assessed as change in thermal melting temperature at compound to DNA ratio of 0.1 by UV-vis spectroscopy; assay type: nucleic-acid assay
Calf thymus DNA [7] = experiment: Binding affinity to calf thymus DNA assessed as change in melting temperature at a compound to DNA molar ratio of 0.5 by UV-vis spectroscopy; assay type: nucleic-acid assay; conditions: Bos taurus; summary of the method: as §1
Nucleic Acid [8] = experiment: Binding affinity to poly(dA).poly(dT) duplex DNA assessed as change in thermal melting temperature at compound to DNA ratio of 0.25 by UV-vis spectroscopy; assay type: nucleic-acid assay
Nucleic Acid [9] = experiment: Binding affinity to pBS 117bp DNA by DnaseI footprinting assay; assay type: nucleic-acid assay
Summary of the method: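 Ligand and fragment were pre-incubated 15 min at 37 °C, then digested with DNase I at 0.001 unit/ml in 20 mM NaCl, 2 mM MgCl2, 2 mM MnCl2, pH 7.3. Products were resolved on a denaturing 8% polyacrylamide/8 M urea gel, with a G-track marker.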

Calf thymus DNA [10] = experiment: Binding affinity to calf thymus DNA assessed as change in melting temperature at a compound to DNA molar ratio of 0.1 by UV-vis spectroscopy; assay type: nucleic-acid assay; conditions: Bos taurus; summary of the method: as §1
HT-29 [11] = experiment: Cell cycle arrest in human HT-29 cells assessed as accumulation at S phase after 24 hrs using PI staining by flow cytometry; assay type: functional, cell-based
Summary of the method: (§4)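 HT-29 cells, 3×10^5 per sample in exponential growth, were exposed to graded drug concentrations for 24 h. Cells were then trypsinised, fixed in 70% ethanol and stained 30 min in the dark with propidium iodide (50 µg/ml) plus RNase (100 µg/ml). DNA content was measured by flow cytometry, quantifying cell-cycle phases and the sub-G1 fraction.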

HT-29 [12] = experiment: Growth inhibition of human HT-29 cells by MTS assay; assay type: functional
Summary of the method: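 HT-29 cells, 3×10^3 per well, were seeded 24 h before treatment with compound at 1 nM–100 µM, run as 3 series of duplicate or triplicate points. After 72 h at 37 °C, MTS tetrazolium was added for 2 h and absorbance read at 492 nm. GC50 is the concentration halving cell number versus untreated control wells.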

Calf thymus DNA [13] = experiment: Binding affinity to calf thymus DNA assessed as change in melting temperature at a compound to DNA molar ratio of 0.25 by UV-vis spectroscopy; assay type: nucleic-acid assay; conditions: Bos taurus; summary of the method: as §1
Nucleic Acid [14] = experiment: Binding affinity to poly(dA).poly(dT) duplex DNA assessed as change in thermal melting temperature at compound to DNA ratio of 1 by UV-vis spectroscopy; assay type: nucleic-acid assay
Calf thymus DNA [15] = experiment: Binding affinity to calf thymus DNA assessed as positive dichroic signal at phosphate/drug ratio of 4.8 by circular dichroism spectra; assay type: nucleic-acid assay; conditions: Bos taurus; summary of the method: as §3
HT-29 [16] = experiment: Cell cycle arrest in human HT-29 cells assessed as accumulation at G2/M phase after 24 hrs using PI staining by flow cytometry; assay type: functional, cell-based; summary of the method: as §4
SW-620 = experiment: Growth inhibition of human SW620 cells after 48 hrs by sulforhodamine B protein assay; assay type: functional; conditions: SW-620, 48 h
Summary of the method: (§5)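 NCI 60-cell-line screen. Dose–response used at least five concentrations in 10-fold dilutions with 48 h continuous drug exposure. Growth was estimated by sulforhodamine B protein staining. GI50 is the molar concentration giving 50% growth inhibition versus control.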

HT-29 [17] = experiment: Cell cycle arrest in human HT-29 cells assessed as accumulation at G2/M phase at 25 uM after 24 hrs using PI staining by flow cytometry; assay type: functional, cell-based; summary of the method: as §4
UO-31 = experiment: Growth inhibition of human UO31 cells after 48 hrs by sulforhodamine B protein assay; assay type: functional; conditions: UO-31, 48 h; summary of the method: as §5
HT-29 [18] = experiment: Cell cycle arrest in human HT-29 cells at 25 uM after 24 hrs using PI staining by flow cytometry
[19] = biological target: DNA topoisomerase 2-alpha (Homo sapiens) (UniProt P11388); experiment: Inhibition of human topoisomerase 2-mediated DNA relaxation assessed as double stranded break form by agarose gel electrophoresis
Summary of the method: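 Supercoiled pUC19 (130 ng) with compound at 20 or 50 µM, or etoposide as control, was incubated with human topoisomerase II (4 units) for 45 min at 37 °C in cleavage buffer. The reaction was stopped with 0.25% SDS plus proteinase K for 30 min at 50 °C. DNA forms were separated on 1% agarose containing ethidium bromide in TBE.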

SK-MEL-5 = experiment: Growth inhibition of human SK-MEL-5 cells after 48 hrs by sulforhodamine B protein assay; assay type: functional; conditions: SK-MEL-5, 48 h; summary of the method: as §5
HT-29 [20] = experiment: Growth inhibition of human HT-29 cells after 48 hrs by sulforhodamine B protein assay; assay type: functional; conditions: HT-29, 48 h; summary of the method: as §5
[21] = biological target: T1, DNA topoisomerase 1 (Homo sapiens) (UniProt P11387); experiment: Inhibition of human topoisomerase 1-mediated DNA relaxation assessed as lack of nicking form by agarose gel electrophoresis
T1 sequence (whole entry): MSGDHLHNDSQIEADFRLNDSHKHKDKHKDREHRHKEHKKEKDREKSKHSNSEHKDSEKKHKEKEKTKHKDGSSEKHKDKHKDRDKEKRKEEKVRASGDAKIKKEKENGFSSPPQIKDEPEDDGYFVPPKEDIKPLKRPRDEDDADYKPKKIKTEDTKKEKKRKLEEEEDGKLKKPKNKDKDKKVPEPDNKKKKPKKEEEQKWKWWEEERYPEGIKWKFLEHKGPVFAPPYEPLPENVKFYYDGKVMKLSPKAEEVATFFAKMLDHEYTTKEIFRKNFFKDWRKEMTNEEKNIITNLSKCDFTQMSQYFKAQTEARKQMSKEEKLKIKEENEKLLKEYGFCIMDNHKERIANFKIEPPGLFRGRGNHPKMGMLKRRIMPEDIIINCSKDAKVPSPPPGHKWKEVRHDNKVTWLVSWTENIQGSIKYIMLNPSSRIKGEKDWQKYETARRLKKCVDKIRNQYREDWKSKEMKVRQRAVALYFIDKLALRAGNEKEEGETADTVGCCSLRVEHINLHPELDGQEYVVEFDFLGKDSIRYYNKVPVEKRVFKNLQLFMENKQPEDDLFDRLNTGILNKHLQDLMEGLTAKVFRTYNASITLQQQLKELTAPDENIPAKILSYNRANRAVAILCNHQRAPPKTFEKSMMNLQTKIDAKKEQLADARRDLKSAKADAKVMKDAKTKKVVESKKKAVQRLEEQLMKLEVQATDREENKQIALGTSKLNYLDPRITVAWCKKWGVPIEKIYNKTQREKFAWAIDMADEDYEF
Summary of the method: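 Supercoiled pUC19 (130 ng) was pre-incubated with compound at graded concentrations, or 20 or 50 µM in the cleavage assay. Human topoisomerase I (4 units) was then added for 45 min at 37 °C in 50 mM Tris pH 7.8, 50 mM KCl, 10 mM MgCl2, 1 mM DTT, 1 mM EDTA, 1 mM ATP. Camptothecin (20 µM) served as control. Samples ran on 1% agarose for 2 h at 120 V in TBE, with ethidium bromide either post-stained (relaxation) or included in the gel (cleavage).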

HT-29 [22] = experiment: Cell cycle arrest in human HT-29 cells assessed as accumulation at S phase at 10 uM after 24 hrs using PI staining by flow cytometry; assay type: functional; summary of the method: as §4
Calf thymus DNA [23] = experiment: Binding affinity to calf thymus DNA assessed as positive dichroic signal at phosphate/drug ratio of 1.2 by circular dichroism spectra; assay type: nucleic-acid assay; conditions: Bos taurus; summary of the method: as §3
Calf thymus DNA [24] = experiment: Binding affinity to calf thymus DNA assessed as quenching constant up 80 uM by fluorescence spectroscopy; assay type: nucleic-acid assay; conditions: Bos taurus; summary of the method: as §2

Sequence of DNA topoisomerase 2-alpha (Homo sapiens) (P11388 whole entry): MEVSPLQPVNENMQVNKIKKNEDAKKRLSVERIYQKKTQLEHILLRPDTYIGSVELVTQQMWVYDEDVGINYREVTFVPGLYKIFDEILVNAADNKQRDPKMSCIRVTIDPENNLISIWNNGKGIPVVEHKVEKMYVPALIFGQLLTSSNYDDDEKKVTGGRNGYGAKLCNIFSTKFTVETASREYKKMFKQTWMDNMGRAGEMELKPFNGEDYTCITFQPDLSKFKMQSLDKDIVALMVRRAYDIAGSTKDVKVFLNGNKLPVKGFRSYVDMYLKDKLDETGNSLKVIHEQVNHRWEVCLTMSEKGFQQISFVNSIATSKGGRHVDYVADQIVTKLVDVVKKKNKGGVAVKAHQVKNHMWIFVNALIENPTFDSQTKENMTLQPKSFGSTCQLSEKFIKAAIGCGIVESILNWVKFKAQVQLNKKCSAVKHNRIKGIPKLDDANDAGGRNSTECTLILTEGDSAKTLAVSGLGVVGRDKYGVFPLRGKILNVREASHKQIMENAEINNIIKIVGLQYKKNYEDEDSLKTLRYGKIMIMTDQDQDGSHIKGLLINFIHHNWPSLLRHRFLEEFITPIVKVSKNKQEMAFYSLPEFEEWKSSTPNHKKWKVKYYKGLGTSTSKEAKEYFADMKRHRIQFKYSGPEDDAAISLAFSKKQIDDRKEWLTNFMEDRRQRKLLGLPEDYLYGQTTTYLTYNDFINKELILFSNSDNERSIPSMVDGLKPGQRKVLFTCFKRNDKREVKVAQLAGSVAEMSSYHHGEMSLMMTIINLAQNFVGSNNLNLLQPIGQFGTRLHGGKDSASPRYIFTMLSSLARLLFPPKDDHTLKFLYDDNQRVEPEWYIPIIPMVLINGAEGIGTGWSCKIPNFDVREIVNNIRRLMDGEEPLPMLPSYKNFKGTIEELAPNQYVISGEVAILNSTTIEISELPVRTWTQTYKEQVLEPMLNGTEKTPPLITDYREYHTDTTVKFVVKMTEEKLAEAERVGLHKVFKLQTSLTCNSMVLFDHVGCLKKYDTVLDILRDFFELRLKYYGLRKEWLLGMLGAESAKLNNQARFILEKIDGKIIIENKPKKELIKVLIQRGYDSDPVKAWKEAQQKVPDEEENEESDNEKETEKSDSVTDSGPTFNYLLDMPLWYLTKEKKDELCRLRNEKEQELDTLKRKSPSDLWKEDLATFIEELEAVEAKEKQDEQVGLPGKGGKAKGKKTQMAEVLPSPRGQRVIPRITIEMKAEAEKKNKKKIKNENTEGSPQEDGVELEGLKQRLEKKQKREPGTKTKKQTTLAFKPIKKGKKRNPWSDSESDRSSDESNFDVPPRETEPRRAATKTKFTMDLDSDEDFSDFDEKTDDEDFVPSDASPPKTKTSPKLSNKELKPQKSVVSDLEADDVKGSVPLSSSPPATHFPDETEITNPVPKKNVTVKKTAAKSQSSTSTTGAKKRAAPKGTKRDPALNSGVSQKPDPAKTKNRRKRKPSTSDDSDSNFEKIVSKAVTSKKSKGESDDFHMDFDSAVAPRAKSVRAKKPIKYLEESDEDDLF

Structure (SMILES) | ΔTm (Nucleic Acid [1]) | ΔTm (Calf thymus DNA [2]) | ΔTm (Nucleic Acid [6]) | ΔTm (Calf thymus DNA [7]) | ΔTm (Nucleic Acid [8]) | Activity (Nucleic Acid [9]) | ΔTm (Calf thymus DNA [10]) | GI50 (HT-29 [12]) | ΔTm (Calf thymus DNA [13]) | ΔTm (Nucleic Acid [14]) | Activity (HT-29 [16]) | also measured
CN(C)CCCNC(=O)c1cc2c3cccc(Cl)c3[nH]c2c2ncccc12 | 23.6 °C | 13.8 °C | 9.7 °C | 10.4 °C | 17.6 °C | Active | 2.6 °C | 4490 nM | 5 °C | 29.8 °C | Active | Activity (Calf thymus DNA [15]): Active
CN(C)CCNC(=O)c1cc2c3cc(Cl)ccc3[nH]c2c2ncccc12 | 18.9 °C | 11.7 °C | 6.1 °C | 7.3 °C | 14.7 °C | Active | 1.5 °C | 3200 nM | 7.4 °C | 24.9 °C | – | GI50 (SW-620; read-out: GI50): 1470 nM; GI50 (SW-620; read-out: pGI50 (converted)): 1480 nM; Activity (HT-29 [17]): Active; GI50 (UO-31; read-out: GI50): 1100 nM; GI50 (UO-31; read-out: pGI50 (converted)): 1100 nM; Activity (HT-29 [18]): Active; Activity [19]: Active; GI50 (SK-MEL-5; read-out: GI50): 1340 nM; GI50 (SK-MEL-5; read-out: pGI50 (converted)): 1350 nM; GI50 (HT-29 [20]; read-out: GI50): 2330 nM; GI50 (HT-29 [20]; read-out: pGI50 (converted)): 2340 nM; Activity [21]: Active; Activity (HT-29 [22]): 37%
CN(C)CCNC(=O)c1cc2c3cccc(Cl)c3[nH]c2c2ncccc12 | 13.6 °C | 7.9 °C | 2.8 °C | 5.1 °C | 6.2 °C | Active | 1.1 °C | 14000 nM | 1.5 °C | 8.8 °C | Active | Activity (Calf thymus DNA [23]): Active

More lines, in order of falling GI50 (HT-29 [12]), values ahead:

ΔTm (Nucleic Acid [1]) | ΔTm (Calf thymus DNA [2]) | ΔTm (Nucleic Acid [6]) | ΔTm (Calf thymus DNA [7]) | ΔTm (Nucleic Acid [8]) | Activity (Nucleic Acid [9]) | ΔTm (Calf thymus DNA [10]) | GI50 (HT-29 [12]) | ΔTm (Calf thymus DNA [13]) | ΔTm (Nucleic Acid [14]) | Structure (SMILES) | Activity (HT-29 [16]) | also measured
16.4 °C | 5.8 °C | 5.9 °C | 4.4 °C | 11.9 °C | Active | 0 °C | 10800 nM | 1.5 °C | 20.9 °C | CN(C)CCCNC(=O)c1cc2c3ccccc3[nH]c2c2sccc12 | – | KSV (Calf thymus DNA [24]): 2.65 ×10⁴ /M
24.7 °C | 15.1 °C | 11.6 °C | 11.2 °C | 18.9 °C | Active | 5.3 °C | 1080 nM | 7.9 °C | 29.6 °C | CN(C)CCNC(=O)c1cc2c3cc(Cl)ccc3[nH]c2c2ccncc12 | – | KSV (Calf thymus DNA [3]): 6.72 ×10³ /M; Activity (Calf thymus DNA [4]): Active; Activity (Calf thymus DNA [5]): Active; Activity (HT-29 [11]): Active
